T cruzi growth-1 = T. cruzi intracellular proliferation inhibitors, primary screen, cell-based, beta-gal Tulahuen parasites, NIH3T3 host, luminescence; inhibition, % at 8.34 µM; hit rate 5.9% among 77,000; T. cruzi beta-gal in NIH3T3, GalScreen luminescence, 90 h;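 active means mean inhibition above about 93%, with at least 55% of replicates each passing it, limit read from the data, passing the limit was not always enough; inconclusive means only one of those two conditions holds; inactive means neither condition holds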
IDH1 mut inh = inhibitors of IDH1 R132H reductase, primary screen, biochemical, plate reader, single point; inhibition, % at 10 µM; hit rate 0.18% among 70,000; AID 624101, 2012; diaphorase/resazurin fluorescence, 60 min; in the data active means inhibition above about 34%; inconclusive means no clear call, values can overlap the other calls; inactive means below about 11%;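 further: 0% = DMSO and 100% = no enzyme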
Target sequence (O75874 whole entry R132H): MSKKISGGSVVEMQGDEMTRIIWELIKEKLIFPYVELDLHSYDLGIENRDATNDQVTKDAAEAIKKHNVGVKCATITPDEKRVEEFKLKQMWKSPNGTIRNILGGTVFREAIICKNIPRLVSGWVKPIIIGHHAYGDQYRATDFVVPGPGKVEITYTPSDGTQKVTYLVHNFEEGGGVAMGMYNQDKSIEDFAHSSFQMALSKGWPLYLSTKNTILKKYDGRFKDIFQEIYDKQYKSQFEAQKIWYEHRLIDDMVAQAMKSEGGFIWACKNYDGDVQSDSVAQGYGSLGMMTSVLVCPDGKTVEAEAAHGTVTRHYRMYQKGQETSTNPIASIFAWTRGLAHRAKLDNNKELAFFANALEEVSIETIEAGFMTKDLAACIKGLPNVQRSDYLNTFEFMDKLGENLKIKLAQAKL
KDM4C inh = inhibitors of GASC-1 (KDM4C) histone demethylase, primary screen, biochemical, single concentration HTS; Lysine-specific demethylase 4C (Homo sapiens), Q9H3R0; GST-KDM4C 2-372, H3K9me3 peptide, LANCE TR-FRET; inhibition, % at 12.5 µM; hit rate 0.15% among 96,000; AID 720574, 2013;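 active means mean replicate inhibition above about 25%, with at least 55% of replicates also reaching it, limit read from the data, passing the limit was not always enough; inconclusive means only one of those two conditions met; inactive means neither condition met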
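System – N-terminal GST-fused human GASC-1 (KDM4C) fragment, residues 2-372 · Input – enzyme final amount 10 nM · Technique – LANCE TR-FRET, Eu antibody, ULight-streptavidin, EDTA, ex 340 nm, em 618/671 nm · Medium – HEPES buffer, pH 7.5, plus ascorbate · Incubation – enzyme reaction 30 min, then detection 60 min, both room temperature · Reagent – H3K9me3 peptide with Fe(II)/2OG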
T cruzi growth-2 = T. cruzi intracellular proliferation inhibitors, confirmation, cell-based, NIH3T3 host, beta-gal parasite, luminescence, cherry-pick. T. cruzi beta-gal in NIH3T3, GalScreen luminescence, 90 h. hit rate 72% among 5,600. inhibition, % at 8.35 µM. shares compounds with T cruzi growth-1;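 active means mean replicate inhibition above about 95% and at least 55% of replicates individually reaching it, limit read from the data; inconclusive means only one of the two criteria is met; inactive means neither criterion is met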
T cruzi growth-3 = inhibitors of intracellular T. cruzi replication, confirmation, NIH3T3 host cells, beta-gal parasites, cherry-pick, set 2 | inhibition, % at 2.09 µM | AID 651740, 2012 | hit rate 21% among 5,600 | T. cruzi beta-gal in NIH3T3, GalScreen luminescence, 90 h | shares compounds with T cruzi growth-1;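 active means mean inhibition above about 95%, with at least 55% of replicates also reaching it, limit read from the data; inconclusive means meets just one of the two conditions; inactive means meets neither condition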;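 further: plate controls were neutral control median for no effect and positive control median for full effect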
3T3 cytotox = cytotoxicity in mouse NIH/3T3 fibroblasts, confirmation, cytotoxicity control for T. cruzi proliferation inhibitor project, cell-based, cherry-pick, single point | shares compounds with T cruzi growth-1 | NIH/3T3 viability, CellTiter-Glo ATP luminescence, 90 h | cytotoxicity (signal decrease), % at 8.35 µM | hit rate 14% among 5,600;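 active means mean signal decrease across replicates above about 35% based on untreated-well scatter, with enough replicates individually passing, limit read from the data; inconclusive means no rule stated though some were filed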;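 further: 0% = median of neutral control wells and 100% = median of positive control wells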
NIH3T3 tox 2 = NIH/3T3 fibroblast cytotoxicity, confirmation, cytotoxicity control, cell-based, cherry-pick, single point, set 2; NIH/3T3 viability, CellTiter-Glo ATP luminescence, 90 h; hit rate 56% among 5,600; shares compounds with T cruzi growth-1; inhibition, % at 24.9 µM;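 active means mean loss of cell viability signal at or above a set limit, and enough replicates individually reaching it; inconclusive means meets only the mean limit or only the replicate share; inactive means meets neither condition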;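 further: 0% = median of neutral control wells and 100% = median of positive control wells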
Starred values were filed as active, the others as inactive; ? = inconclusive; / = not tested or not shown. Shown is part of a subset that was picked to be rich in hits.

SMILES | T cruzi growth-1 | IDH1 mut inh | KDM4C inh | T cruzi growth-2 | T cruzi growth-3 | 3T3 cytotox | NIH3T3 tox 2
O=C(CSc1nc(-c2ccccc2)cc(-c2ccccc2)n1)Nc1cccc([N+](=O)[O-])c1 | / | 0 | / | / | / | / | /
C[C@H]1CN([C@@H](C)CO)S(=O)(=O)c2ccc(C#CC3CCCCC3)cc2O[C@@H]1CN(C)Cc1cccnc1 | 81 | -10 | / | / | / | / | /
CC(C)NC(=O)N(C)C[C@H]1Oc2ccc(NS(=O)(=O)c3ccc(F)cc3)cc2CC(=O)N([C@H](C)CO)C[C@@H]1C | 103* | 1 | -1 | 16 | 49 | 2 | 6
CCn1c(SCC(=O)Nc2ccc(C)c(F)c2)nnc1-c1cccc(Cl)c1 | / | 0 | / | / | / | / | /
O=C(C1CCC1)N1CCCCN2[C@H](C1)[C@H](c1ccc(C#CC3CCCC3)cc1)[C@@H]2CO | 103* | / | / | 108* | 54 | 27 | 104*
Cc1ccc(-c2ccc3c(c2)O[C@@H](CN(C)Cc2ccccc2)[C@@H](C)CN([C@H](C)CO)S3(=O)=O)cc1 | 115* | 0 | -2 | 84 | 103* | 4 | 103*
O=C(C[C@@H]1CC[C@@H]2[C@H](COC[C@@H](O)CN2C(=O)Nc2cc(Cl)cc(Cl)c2)O1)N1CCCCC1 | 79 | / | -2 | / | / | / | /
C[C@@H]1CN([C@@H](C)CO)C(=O)Cc2cc(NC(=O)Cc3cn(C)c4ccccc34)ccc2O[C@@H]1CN(C)Cc1ccccc1 | 95 | -3 | -1 | / | / | / | /
C[C@H]1CN([C@@H](C)CO)C(=O)c2cc(NC(=O)Nc3ccc4c(c3)OCO4)ccc2O[C@H]1CN(C)Cc1ccc(Cl)c(Cl)c1 | -84 | / | 0 | / | / | / | /
Cc1cc(Br)c(NC(=O)CSc2nccc(=O)[nH]2)cc1C | / | 0 | / | / | / | / | /
C[C@@H]1CN([C@@H](C)CO)C(=O)c2c(c3ccccc3n2C)-c2ccccc2CO[C@H]1CN(C)S(=O)(=O)c1ccsc1 | ? | / | -3 | 108* | 54 | 6 | 47*
COc1ccc(NC(=O)C(C)Oc2ccccc2)c([N+](=O)[O-])c1 (stereo unspecified) | / | 0 | / | / | / | / | /
CC(C)CC#Cc1cnc2c(c1)C(=O)N([C@H](C)CO)C[C@@H](C)[C@H](CN(C)Cc1cccc(F)c1)O2 | 103* | -2 | -2 | 106* | 46 | 24 | 102*
N#C[C@H]1[C@@H](c2ccc(C#Cc3cccc(F)c3)cc2)[C@H](CO)N1C(=O)C1CCC1 | 100* | / | -2 | 96* | 105* | 20 | 103*
CSc1cc(-c2nccs2)[nH]n1 | / | -2 | / | / | / | / | /
COc1ccc(S(=O)(=O)Nc2ccc3c(c2)C(=O)N([C@H](C)CO)C[C@@H](C)[C@H](CN(C)S(=O)(=O)c2ccc(F)cc2)OCCCC[C@H](C)O3)cc1 | 71 | / | -1 | / | / | / | /
C[C@@H]1CN([C@@H](C)CO)S(=O)(=O)c2ccc(C#C[C@@H](C)O)cc2O[C@H]1CN(C)Cc1cccnc1 | 36 | / | / | / | / | / | /
O=C(CSc1nnc(-c2ccncc2)n1-c1ccccc1)c1c[nH]c2ccccc12 | / | 0 | / | / | / | / | /
CCc1cnc(N2[C@H](CO)[C@@H](c3ccccc3)[C@@H]2C#N)s1 | 2 | / | -1 | / | / | / | /
Cc1cc2nnc(SCC(=O)Nc3sc4c(c3C#N)CCC4)n2c2ccccc12 | / | -1 | / | / | / | / | /
COc1ccc(-c2ccc3c(c2)O[C@H](CN(C)C(=O)c2ccccc2F)[C@H](C)CN([C@@H](C)CO)S3(=O)=O)cc1 | 86 | 2 | 1 | / | / | / | /

Screens deposited in PubChem by Broad Institute.
